Source: ChEMBL document CHEMBL2346607, “Borrelidin analogues with antimalarial activity: design, synthesis and biological evaluation against Plasmodium falciparum parasites” (Bioorg Med Chem Lett, 2013)
In brackets after ≈: the same amount, converted by molar mass.

Columns and labels:
[1] = Selectivity index, ratio of IC50 for human […] cells to IC50 for Plasmodium falciparum K1; format: toxicity, cell-based; settings: MCR5 cells (cytotoxicity) versus Plasmodium falciparum K1, read-out: Ratio IC50
Method in brief: (§1)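 SI is the MRC-5 cytotoxicity IC50 (ng/mL) divided by the antimalarial IC50 (ng/mL) against the FCR3 or K1 strain. Both IC50s come from the same in vitro test series.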

[2] = Cytotoxicity against human […] cells after 7 days by MTT assay; format: cell-based; settings: 168 h
Method in brief: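 Cytotoxicity was tested on MRC-5, a human diploid embryonic cell line. The value is reported as an IC50 in ng/mL.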

[3] = Selectivity index, ratio of IC50 for human […] cells to IC50 for Plasmodium falciparum FCR-3; format: toxicity, cell-based; settings: […] cells (cytotoxicity) versus Plasmodium falciparum FCR-3, read-out: Ratio IC50; method in brief: as §1
[4] = system: Plasmodium falciparum; assay: Antimalarial activity against Plasmodium falciparum K1 infected in human erythrocytes after 72 hrs by lactate dehydrogenase assay; format: functional, organism-based; settings: K1, 72 h
Method in brief: (§2)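 In vitro assay against the P. falciparum strains K1 (drug-resistant) and FCR3 (drug-sensitive). The value is reported as an IC50 in ng/mL.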

[5] = system: Plasmodium falciparum; assay: Antimalarial activity against Plasmodium falciparum FCR-3 infected in human erythrocytes after 72 hrs by lactate dehydrogenase assay; format: functional, cell-based; settings: FCR-3/Gambia; method in brief: as §2

Compound | selectivity ratio [1] | IC50 [2] | selectivity ratio [3] | IC50 [4] | IC50 [5]
C[C@@H]1C[C@H](C)C[C@H](C)[C@@H](O)CC(=O)O[C@H]([C@@H]2CCC[C@H]2C(=O)OCc2cn(C34CC5CC(CC(C5)C3)C4)nn2)C/C=C/C=C(/C#N)[C@H](O)[C@@H](C)C1 | 39 | 2.7 µg/mL (≈ 3.83 µM) | 16 | 70 ng/mL (≈ 0.0993 µM) | 168 ng/mL (≈ 0.238 µM)
C[C@@H]1C[C@H](C)C[C@H](C)[C@@H](O)CC(=O)O[C@H]([C@@H]2CCC[C@H]2C(=O)Sc2ccccc2)C/C=C/C=C(/C#N)[C@H](O)[C@@H](C)C1 | 9 | 0.98 µg/mL (≈ 1.68 µM) | 6 | 107 ng/mL (≈ 0.184 µM) | 160 ng/mL (≈ 0.275 µM)
C[C@@H]1C[C@H](C)C[C@H](C)[C@@H](O)CC(=O)O[C@H]([C@@H]2CCC[C@H]2C(=O)OCc2cn(CSc3ccccc3)nn2)C/C=C/C=C(/C#N)[C@H](O)[C@@H](C)C1 | 542000 | 16.8 µg/mL (≈ 24.2 µM) | 19800 | 0.031 ng/mL (≈ 4.47e-05 µM) | 0.85 ng/mL (≈ 0.00123 µM)
C[C@@H]1C[C@H](C)C[C@H](C)[C@@H](O)CC(=O)O[C@H]([C@@H]2CCC[C@H]2C(=O)OCc2cn(-c3ccc(C(=O)O)cc3)nn2)C/C=C/C=C(/C#N)[C@H](O)[C@@H](C)C1 | 267 | 10.1 µg/mL (≈ 14.6 µM) | 209 | 37.8 ng/mL (≈ 0.0547 µM) | 48.5 ng/mL (≈ 0.0702 µM)
C[C@@H]1C[C@H](C)C[C@H](C)[C@@H](O)CC(=O)O[C@H]([C@@H]2CCC[C@H]2C(=O)OCc2cn(-c3cccnc3)nn2)C/C=C/C=C(/C#N)[C@H](O)[C@@H](C)C1 | 143 | 0.41 µg/mL (≈ 0.633 µM) | 86 | 2.9 ng/mL (≈ 0.00448 µM) | 4.8 ng/mL (≈ 0.00741 µM)
C[C@@H]1C[C@H](C)C[C@H](C)[C@@H](O)CC(=O)O[C@H]([C@@H]2CCC[C@H]2C(=O)OCc2cn(-c3cnc4ccccc4c3)nn2)C/C=C/C=C(/C#N)[C@H](O)[C@@H](C)C1 | 15600 | 1.05 µg/mL (≈ 1.5 µM) | 13400 | 0.067 ng/mL (≈ 9.6e-05 µM) | 0.079 ng/mL (≈ 0.000113 µM)
C#CCOC(=O)[C@@H]1CCC[C@H]1[C@@H]1C/C=C/C=C(/C#N)[C@H](O)[C@@H](C)C[C@H](C)C[C@H](C)C[C@H](C)[C@@H](O)CC(=O)O1 | 462 | 1.2 µg/mL (≈ 2.27 µM) | 240 | 2.6 ng/mL (≈ 0.00493 µM) | 5 ng/mL (≈ 0.00948 µM)
C[C@@H]1C[C@H](C)C[C@H](C)[C@@H](O)CC(=O)O[C@H]([C@@H]2CCC[C@H]2C(=O)OCCN(C)C)C/C=C/C=C(/C#N)[C@H](O)[C@@H](C)C1 | 581 | 0.18 µg/mL (≈ 0.321 µM) | 750 | 0.31 ng/mL (≈ 0.000553 µM) | 0.24 ng/mL (≈ 0.000428 µM)
C[C@@H]1C[C@H](C)C[C@H](C)[C@@H](O)CC(=O)O[C@H]([C@@H]2CCC[C@H]2C(=O)OCCN2CCOCC2)C/C=C/C=C(/C#N)[C@H](O)[C@@H](C)C1 | 419 | 0.26 µg/mL (≈ 0.431 µM) | 604 | 0.62 ng/mL (≈ 0.00103 µM) | 0.43 ng/mL (≈ 0.000713 µM)
C[C@@H]1C[C@H](C)C[C@H](C)[C@@H](O)CC(=O)O[C@H]([C@@H]2CCC[C@H]2C(=O)NCC(=O)O)C/C=C/C=C(/C#N)[C@H](O)[C@@H](C)C1 | 2850 | 58.9 µg/mL (≈ 108 µM) | 1900 | 21 ng/mL (≈ 0.0384 µM) | 31 ng/mL (≈ 0.0567 µM)
C[C@@H]1C[C@H](C)C[C@H](C)[C@@H](O)CC(=O)O[C@H]([C@@H]2CCC[C@H]2C(=O)N[C@@H](C)C(=O)O)C/C=C/C=C(/C#N)[C@H](O)[C@@H](C)C1 | – | – | 4190 | – | 13 ng/mL (≈ 0.0232 µM)
C[C@@H]1C[C@H](C)C[C@H](C)[C@@H](O)CC(=O)O[C@H]([C@@H]2CCC[C@H]2C(=O)N[C@@H](CO)C(=O)O)C/C=C/C=C(/C#N)[C@H](O)[C@@H](C)C1 | > 714 | > 1000 µg/mL | > 500 | 140 ng/mL (≈ 0.243 µM) | 200 ng/mL (≈ 0.347 µM)
C[C@@H]1C[C@H](C)C[C@H](C)[C@@H](O)CC(=O)O[C@H]([C@@H]2CCC[C@H]2C(=O)N[C@@H](CC(N)=O)C(=O)O)C/C=C/C=C(/C#N)[C@H](O)[C@@H](C)C1 | > 172 | > 1000 µg/mL | > 124 | 580 ng/mL (≈ 0.961 µM) | 810 ng/mL (≈ 1.34 µM)
CC[C@H](C)[C@H](NC(=O)[C@@H]1CCC[C@H]1[C@@H]1C/C=C/C=C(/C#N)[C@H](O)[C@@H](C)C[C@H](C)C[C@H](C)C[C@H](C)[C@@H](O)CC(=O)O1)C(=O)O | 3200 | 64 µg/mL (≈ 106 µM) | 5330 | 18 ng/mL (≈ 0.0299 µM) | 12 ng/mL (≈ 0.0199 µM)
C[C@@H]1C[C@H](C)C[C@H](C)[C@@H](O)CC(=O)O[C@H]([C@@H]2CCC[C@H]2C(=O)N[C@@H](Cc2ccc(O)cc2)C(=O)O)C/C=C/C=C(/C#N)[C@H](O)[C@@H](C)C1 | 206 | 33.4 µg/mL (≈ 51.2 µM) | 197 | 163 ng/mL (≈ 0.25 µM) | 170 ng/mL (≈ 0.26 µM)
CCSC(=O)[C@@H]1CCC[C@H]1[C@@H]1C/C=C/C=C(/C#N)[C@H](O)[C@@H](C)C[C@H](C)C[C@H](C)C[C@H](C)[C@@H](O)CC(=O)O1 | 1570 | 12.7 µg/mL (≈ 23.8 µM) | 1340 | 8 ng/mL (≈ 0.015 µM) | 10 ng/mL (≈ 0.0187 µM)
CCCSC(=O)[C@@H]1CCC[C@H]1[C@@H]1C/C=C/C=C(/C#N)[C@H](O)[C@@H](C)C[C@H](C)C[C@H](C)C[C@H](C)[C@@H](O)CC(=O)O1 | 20 | 3.4 µg/mL (≈ 6.21 µM) | 12 | 167 ng/mL (≈ 0.305 µM) | 280 ng/mL (≈ 0.511 µM)
CC(C)SC(=O)[C@@H]1CCC[C@H]1[C@@H]1C/C=C/C=C(/C#N)[C@H](O)[C@@H](C)C[C@H](C)C[C@H](C)C[C@H](C)[C@@H](O)CC(=O)O1 | 172 | 10.2 µg/mL (≈ 18.6 µM) | 142 | 59 ng/mL (≈ 0.108 µM) | 72 ng/mL (≈ 0.131 µM)
CCCCSC(=O)[C@@H]1CCC[C@H]1[C@@H]1C/C=C/C=C(/C#N)[C@H](O)[C@@H](C)C[C@H](C)C[C@H](C)C[C@H](C)[C@@H](O)CC(=O)O1 | 12 | 2 µg/mL (≈ 3.56 µM) | 12 | 163 ng/mL (≈ 0.29 µM) | 170 ng/mL (≈ 0.303 µM)
CC(=O)O[C@H]1CC(=O)O[C@H]([C@@H]2CCC[C@H]2C(=O)O)C/C=C/C=C(/C#N)[C@H](OC(C)=O)[C@@H](C)C[C@H](C)C[C@H](C)C[C@@H]1C | 522 | 55.7 µg/mL (≈ 97.1 µM) | 464 | 107 ng/mL (≈ 0.186 µM) | 120 ng/mL (≈ 0.209 µM)
COC(=O)[C@@H]1CCC[C@H]1[C@@H]1C/C=C/C=C(/C#N)[C@H](O)[C@@H](C)C[C@H](C)C[C@H](C)C[C@H](C)[C@@H](O)CC(=O)O1 | 1460 | 14.6 µg/mL (≈ 29 µM) | 1460 | 10 ng/mL (≈ 0.0199 µM) | 10 ng/mL (≈ 0.0199 µM)
C[C@@H]1C[C@H](C)C[C@H](C)[C@@H](O)CC(=O)O[C@H]([C@@H]2CCC[C@H]2C(=O)O)CCCCC(C#N)[C@H](O)[C@@H](C)C1 (stereo not given in full) | 102 | – | 102 | 130 ng/mL (≈ 0.263 µM) | 130 ng/mL (≈ 0.263 µM)
CCOC(=O)[C@@H]1CCC[C@H]1[C@@H]1C/C=C/C=C(/C#N)[C@H](O)[C@@H](C)C[C@H](C)C[C@H](C)C[C@H](C)[C@@H](O)CC(=O)O1 | 323 | 21.9 µg/mL (≈ 42.3 µM) | 939 | 67.8 ng/mL (≈ 0.131 µM) | 23.3 ng/mL (≈ 0.045 µM)
CCCOC(=O)[C@@H]1CCC[C@H]1[C@@H]1C/C=C/C=C(/C#N)[C@H](O)[C@@H](C)C[C@H](C)C[C@H](C)C[C@H](C)[C@@H](O)CC(=O)O1 | 202 | 18.2 µg/mL (≈ 34.2 µM) | 232 | 90.4 ng/mL (≈ 0.17 µM) | 78.8 ng/mL (≈ 0.148 µM)
C[C@@H]1C[C@H](C)C[C@H](C)[C@@H](O)CC(=O)O[C@H]([C@@H]2CCC[C@H]2C(=O)OCc2ccccc2)C/C=C/C=C(/C#N)[C@H](O)[C@@H](C)C1 | 165 | 4.05 µg/mL (≈ 6.99 µM) | 198 | 24.6 ng/mL (≈ 0.0424 µM) | 20.5 ng/mL (≈ 0.0354 µM)
C=CCOC(=O)[C@@H]1CCC[C@H]1[C@@H]1C/C=C/C=C(/C#N)[C@H](O)[C@@H](C)C[C@H](C)C[C@H](C)C[C@H](C)[C@@H](O)CC(=O)O1 | 59.6 | 4.63 µg/mL (≈ 8.74 µM) | 118 | 77.7 ng/mL (≈ 0.147 µM) | 39.2 ng/mL (≈ 0.074 µM)
C[C@@H]1CC[C@H]2[C@@H](C)C(=O)O[C@@H]3O[C@@]4(C)CC[C@@H]1[C@]32OO4 [ARTEMISININ] | 7530 | 45.2 µg/mL (≈ 160 µM) | 7530 | – | –
C[C@@H]1C[C@H](C)C[C@H](C)[C@@H](O)CC(=O)O[C@H]([C@@H]2CCC[C@H]2C(=O)O)C/C=C/C=C(/C#N)[C@H](O)[C@@H](C)C1 [BORRELIDIN] | 216 | 0.201 µg/mL (≈ 0.41 µM) | 228 | 0.93 ng/mL (≈ 0.0019 µM) | 0.88 ng/mL (≈ 0.0018 µM)
CCN(CC)CCCC(C)Nc1ccnc2cc(Cl)ccc12 (stereo not given) [CHLOROQUINE] | – | 18.6 µg/mL (≈ 58.1 µM) | – | – | –
